Source: publication PMC5598522 (Toxicology Reports, 2014)

How the values were obtained:
[1] = Plasma exposure in ovariectomized rat study; format: in vivo; conditions: Ticagrelor 180 mg/kg/day, Day 1, 5 h post dose
In short: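 Female Han Wistar rats (350–375 g) ovariectomized and fitted with jugular and femoral vein catheters, then housed tethered at 23 ± 1 °C. Dosed orally at 180 mg/kg/day in 1% sodium carboxymethylcellulose/0.1% polysorbate 80, n = 10 per group. On Day 1, 0.5 mL blood taken 5 h post-dose into lithium heparin; exposure measured by protein precipitation and LC-MS/MS.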

dopamine D1 receptor = dopamine D1 receptor (Homo sapiens, UniProt P21728); experiment: Dopamine D1 receptor radioligand binding; conditions: 10 μM, [3H] SCH-23390, human recombinant CHO cells
dopamine D1 receptor, sequence (P21728 whole entry): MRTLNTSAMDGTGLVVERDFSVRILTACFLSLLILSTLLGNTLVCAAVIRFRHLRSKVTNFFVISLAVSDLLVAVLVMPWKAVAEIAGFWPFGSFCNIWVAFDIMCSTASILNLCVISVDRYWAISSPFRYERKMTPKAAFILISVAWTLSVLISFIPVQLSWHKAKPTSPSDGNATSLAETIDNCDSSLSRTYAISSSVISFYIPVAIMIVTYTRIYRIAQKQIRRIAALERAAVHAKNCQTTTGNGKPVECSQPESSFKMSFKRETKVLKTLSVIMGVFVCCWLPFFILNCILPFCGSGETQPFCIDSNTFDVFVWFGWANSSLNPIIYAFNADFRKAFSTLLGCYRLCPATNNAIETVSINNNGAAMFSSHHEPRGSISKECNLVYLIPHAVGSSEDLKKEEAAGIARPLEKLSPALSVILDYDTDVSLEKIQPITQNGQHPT
In short: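 Human recombinant receptors expressed in CHO cells (D1, D2L) or CHO-K1 cells (D4.2) were used in radioligand binding assays with [3H]SCH-23390 (D1), [3H]spiperone (D2L) or [3H]dopamine (D4.2). The test compound or its metabolite was tested at a single concentration of 10 μM. Results are expressed as percent inhibition of specific binding.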

[2] = Body weight and food consumption in rat 2 year carcinogenicity study; format: in vivo
In short: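 Seven-week-old Wistar Han rats, 50 per sex per group, gavaged daily for 2 years with 0, 20, 60 or 180 (female)/120 (male) mg/kg/day. Vehicle was 1% carboxymethylcellulose with 0.1% polysorbate 80 (w/v) at 5 mL/kg. Body weights taken pretreatment, daily to Week 13, then weekly. Analysis by Hartley's jackknifed F-max test and Fisher's F-protected t-test.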

SMILES: CCCSc1nc(N[C@@H]2C[C@H]2c2ccc(F)c(F)c2)c2nnn([C@@H]3C[C@H](OCCO)[C@@H](O)[C@H]3O)c2n1 [Ticagrelor]
- Plasma exposure (mean ± SD) [1]: 33.2 ± 10.6 µM
- Inhibition of radioligand binding at the D1 receptor (dopamine D1 receptor): neither Ticagrelor nor metabolite caused inhibition
- Body weight lower than the control group by the end of study ([2]; female rats, 180 mg/kg/day): approximately 20%
- Food consumption ([2]; female rats, 180 mg/kg/day): significantly decreased food consumption in 10 out of the last 14 measurements
- Food consumption ([2]; male rats): no consistent food consumption differences
- Body weight difference from the control group at the end of the study ([2]; male rats, high dose group (120 mg/kg/day)): ≤ 10%
